# Reference: ChEMBL document CHEMBL4513216, “Probing the Open Global Health Chemical Diversity Library for Multistage-Active Starting Points for Next-Generation Antimalarials” (ACS Infect Dis, 2020)
# Assay: Toxicity liver stage against HepG2, at 10uM
# Format: cell-based
# Parameters: test concentration 10 uM, cell line HepG2-A16-CD81EGFP
# Conditions: human, HepG2-A16-CD81EGFP cells; read-out: INHIBITION
# How it was run: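 Uninfected HepG2-A16-CD81EGFP cells, 3 × 10^3 per well, 1536-well, plated on prespotted compound at 10 μM final, parasite-free screening media added to match infected plates; puromycin 10 μM positive, DMSO 0.5% negative; run in parallel with 48 h PbLuc assay at 37 °C, 5% CO2; viability by CellTiter-Glo luminescence, normalized to controls.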
row,SMILES,cytotoxicity at 10 µM
1,COc1ccc2nc(C[C@@H]3C[C@@H](C(C)C)[C@H](CN)C=C3C)[nH]c2n1,3.38%
2,COCc1ccc(CN[C@H]2C[C@@H](Cc3cc(CCO)on3)C2(C)C)o1,-1.68%
3,COc1ccc(NC(=O)C(c2ccc(OC)cc2)N2CCOCC2)cc1 (configuration not stated),-3.39%
4,Cc1ccc(NC(=O)Cn2ncc(SCC(N)=O)c(Cl)c2=O)cc1,-16.9%
5,CCOc1ccc(S(=O)(=O)NCCc2ccc(N(C)C)cc2)cc1F,-3.56%
6,CN1CCCC(C(=O)N2CCC(Oc3ncccn3)CC2)C1 (configuration not stated),-5.2%
7,COc1cc(C(=O)N2CCO[C@H]3[C@H](OCC4CC4)CC[C@@H]32)ccc1F,9.32%
8,c1ccc(-c2nnc3sc(CCN4CCCCCC4)nn23)cc1,1.11%
9,Cc1cccc(NC(=O)c2nn(C3CCS(=O)(=O)C3)c3c2CCCC3)n1 (configuration not stated),10.5%
10,O=c1[nH]c2ccccc2c2c1CCO2,6.9%
11,CN1CCN(C(=O)c2ccc(Cn3cc(Br)cn3)cc2)CC1,-3.7%
12,Cc1nn(C)c2cn(CC(=O)N3CCN(c4ccccc4)CC3)nc12,6.94%
13,CCN1CCCC(O)(CNCc2ccccc2F)C1 (configuration not stated),-5.66%
14,Cc1nn(CCCNC(=O)C2CCN(S(C)(=O)=O)CC2)cc1Cl,-1.94%
15,Cn1ncc(C(=O)N2CCN(CCS(C)(=O)=O)CC2)c1Cl,4.33%
16,Cc1nc(NC2CCOCC2)cc(C2CCN2S(C)(=O)=O)n1 (configuration not stated),2.31%
17,CC(C)S(=O)(=O)N1C[C@@H](O)[C@H](N(C)Cc2ccc(F)cc2)C1,2.51%
18,Cc1cc(C)c2nc(C)c(C(=O)N3CCC(N4CCCC4)CC3)cc2c1,-3.19%
19,Cc1noc(C2CCCN2C(=O)C2CCC2)n1 (configuration not stated),-12.4%
20,CNc1cncc(C2CCCN2C(=O)c2ccc3c(c2)OCCO3)n1 (configuration not stated),-2.97%
21,Cc1cc(C(=O)NCC(F)(F)F)c2c(C3CCCN3)noc2n1 (configuration not stated),6%
22,COc1ccncc1NC(=O)c1[nH]nc(C(C)C)c1Br,4.04%
23,O=C1CC(N(C(=O)c2csc(-c3ccccc3)n2)C2CC2)C(=O)N1 (configuration not stated),15.2%

row,SMILES,cytotoxicity at 10 µM
1,CCc1ccsc1C(=O)NC(C#N)CC (configuration not stated),3.15%
2,CN(CCOc1cccc(S(C)(=O)=O)c1)CC(F)F,13%
3,O=S(=O)(Cc1nc(C2CC2)no1)c1ccccc1F,8.11%
4,CCCOc1ccc2c(c1)OCC(C(=O)NC(C)Cn1cccn1)=C2 (configuration not stated),4.46%
5,Cc1cc(CSCc2ccccn2)on1,7.69%
6,CC(C)COc1ccccc1C(N)CC(C)C (configuration not stated),-5.27%
7,COc1cccc(CCC(=O)Nc2c(C)nn(C)c2C)c1OC,1.98%
8,N#Cc1c(Cl)nsc1NCc1ccc(N2CCC(CO)CC2)cc1,-4.73%
9,CC(C)(C)c1cc(NC(=O)C2COCCO2)n(-c2ccccn2)n1 (configuration not stated),-3.49%
10,CN(c1cccc2ccccc12)S(=O)(=O)c1cc(C(=O)O)cs1,-2.88%
11,CC(c1ccc(Cl)cc1)N1CCN(CCCS(N)(=O)=O)CC1 (configuration not stated),-1.44%
12,CC(CNS(N)(=O)=O)c1ccc(F)c(F)c1 (configuration not stated),-12.1%
13,Cc1n[nH]c(C)c1C1CCCN1C(=O)NC(C)(C)C (configuration not stated),-4.27%
14,Cc1ccc(S(=O)(=O)NCC(C)C#N)cc1Br (configuration not stated),0.727%
15,NS(=O)(=O)c1cc(C(=O)N2CCCCC2)cs1,-0.174%
16,CN(C)C(=O)c1ccc(OC2CCOCC2)cc1,-2%
17,CCOC1CCCN(C(=O)c2[nH]nc(C(C)C)c2Br)C1 (configuration not stated),-6.78%
18,CCCc1noc(CNc2cc(C[S+](C)[O-])ccc2Cl)n1 (configuration not stated),-5.18%
19,NC(=O)C1=NC2=NS(=O)(=O)c3ccccc3N2N1Cc1ccccc1Cl,-10.9%
20,COCC1CCN(CCCc2cn[nH]c2)CC1,11.3%
21,COC(=O)c1sccc1CN1CCN(C(=O)c2ccc(C)o2)CC1,2.37%
22,CN(CC(F)(F)F)C(=O)CNC(=O)N1CCC(N2CCCC2)C1 (configuration not stated),3.72%
23,CC(C)c1ncc(Cl)c(C(=O)N2CCN(C3CCCC3)CC2)n1,8.69%

row,SMILES,cytotoxicity at 10 µM
1,Cc1nnnn1-c1cc(NCc2cccc(C#N)c2)ccc1F,7.09%
2,CCN(CC)c1ncc(CNCC2CCCn3ccnc32)s1 (configuration not stated),-29.9%
3,COCC(=O)N1CCN(C(=O)CCc2ccsc2)CC1,-17%
4,CN1CCN(Cc2ccccc2CNC(=O)c2ccc(Br)cc2F)CC1,4.65%
5,CCC(CC)c1cc(CNC(=O)N2CCOC(C)C2)on1 (configuration not stated),0.433%
6,CS(=O)(=O)NCc1ncn2c1CN(CCN1CCCC1)CCC2,-74.9%
7,CN(Cc1ccccc1)CC1(O)CCCN(Cc2ccc(F)cc2)C1=O (configuration not stated),-14.6%
8,Cc1cnccc1Cn1ccnc1C1CCOC1 (configuration not stated),-2.53%
9,CC(C)[C@@H]1CN(C(=O)c2ccsc2)C[C@H]1C(=O)O,12.8%
10,Cc1noc(C)c1CCN1CCCC1c1nc2cc(F)ccc2[nH]1 (configuration not stated),9.3%
11,Cc1cc(N2CCC(n3cc(CN4CCSCC4)nn3)CC2)ccn1,-12.5%
12,COc1ccc2c(c1)OCC(CNC(=O)NC(C)(C)C)C2 (configuration not stated),-8.54%
13,NC(=O)c1csc(N2CCN(Cc3cccc4nsnc34)CC2)n1,0.5%
14,O=C(CCCNCc1ccccc1)N1CCCn2cncc2C1,-3.32%
15,O=C(O)C1(n2ccnc2)CCN(Cc2cc3ccccc3o2)CC1,-6.34%
16,O=S1(=O)C[C@@H]2[C@H](C1)N(Cc1cc(Cl)cc(Cl)c1)CCN2CCO,0.303%
17,O=C(O)c1ccnc(-c2ccnc(NCCc3nc4c(s3)CCC4)n2)c1,-4.23%
18,CCC(C(=O)NC1(CN2CCOCC2)CCCC1)n1cccn1 (configuration not stated),4.52%
19,O=C(NCc1ccc2c(c1)OCO2)c1ccccc1C1CCNC1 (configuration not stated),-3.6%
20,OC1(CNCCCN2CCc3ccccc32)CCNC1 (configuration not stated),11.5%
21,Cc1cc(N2C[C@H](NC(=O)C3(C#N)CCOCC3)[C@@H](C(C)C)C2)ccn1,-4.1%
22,CCCC(Nc1nc(COCC)nc2c1CCNCC2)c1nccn1C (configuration not stated),-10.3%
23,Cc1ccc(OCC2CCCN(C(=O)c3csc(CN(C)C)n3)C2)cc1 (configuration not stated),-3.16%

row,SMILES,cytotoxicity at 10 µM
1,CCS(=O)(=O)CCNC(=O)[C@@]12CNC[C@@H]1CN(C1CCCC1)C2,-20.3%
2,CC(C)(N)C(=O)N1CCCC1c1cncc(Oc2ccc(F)cc2)n1 (configuration not stated),1.11%
3,CCCc1nc(CN2CCCCC2Cn2cncn2)cs1 (configuration not stated),-5.61%
4,Cc1nc2cc(O)nn2c(C)c1CCC(=O)NCCc1nccn1C,-0.84%
5,Cc1cccc(OCCN2CCN(Cc3noc(C)n3)CC2)c1,-8.78%
6,CS(=O)(=O)NCC1CCCCN1C(=O)c1cccc(C(F)(F)F)c1 (configuration not stated),-2.02%
7,CCCC1CCCN(C(=O)CCn2cccn2)CC1 (configuration not stated),-9.48%
8,CCn1ccnc1CN1CCN(C(C)C(=O)N2CCCCCC2)CC1 (configuration not stated),-7.01%
9,CS(=O)(=O)NC(=O)c1nnn(-c2cccc(F)c2)c1C1CC1,-3.9%
10,Cc1cnn(CC2CN(Cc3nnc(C(C)C)o3)CCO2)c1 (configuration not stated),-2.55%
11,Cc1cc(CNC(=O)Cc2c(C)nc3cc(=O)[nH]n3c2C)no1,-7.36%
12,Cc1cc(NC(=O)N(CCO)Cc2ccsc2)no1,-5.57%
13,O=C(CSc1ccc(Br)cc1)NS(=O)(=O)c1ccc2c(c1)OCCO2,-5.51%
14,CCNC(c1cccnc1)c1ccc(F)cc1F (configuration not stated),-2.34%
15,Cc1nc(C)n(CC2CCCCN2Cc2ncc(C(C)(C)C)o2)n1 (configuration not stated),0.299%
16,Cn1ccnc1COc1ccc(CN2CCN(CCO)CC2)cc1,-10.2%
17,CNc1nc(CNC(=O)Nc2cccc(F)c2)cs1,-5.45%
18,CC(C)CN(Cc1nc2c(cnn2C)c(=O)[nH]1)C(C)C,-9.96%
19,COc1ccc(CNC(=O)N2CCC(Cc3cnn(C)c3)C2)cc1C (configuration not stated),-9.52%
20,CC(C)(C)n1cc(C(=O)N2CCN(Cc3ccsc3)CC2)cn1,-5.79%
21,CCn1cnnc1CNC(=O)NC(C)c1cccs1 (configuration not stated),-4.92%
22,Cc1nc(C)n(CC2CCCN2Cc2cn3c(C)cccc3n2)n1 (configuration not stated),2.02%
23,CCc1nccn1C1CCCN(C(=O)CCCNc2ncccn2)C1 (configuration not stated),-1.3%

row,SMILES,cytotoxicity at 10 µM
1,CCOc1ncccc1NC(=O)NC1CCCN(c2ncccn2)C1 (configuration not stated),-10.6%
2,CN1CCCC1c1cc2cccnc2n1Cc1ccc(F)cc1 (configuration not stated),5.44%
3,O=C(NCc1ccc(F)cc1)N1CCN(CC(O)C2CC2)CC1 (configuration not stated),8.88%
4,O=C(NCC1CCC2(CCNCC2)O1)C1CC1 (configuration not stated),-5.01%
5,CCN1CCn2c(C)cnc2C12CCN(C(=O)Cc1ccccc1)CC2,4.59%
6,Cc1occc1C(=O)N1CCO[C@H]2[C@@H](Oc3ccccn3)CC[C@@H]21,2.37%
7,O=C(c1ccnnc1)N1C[C@H]2CCC[C@@]2(COCc2ccccn2)C1,-78.7%
8,CN1CCN(Cc2cnc3n2CCN(Cc2cccs2)C3)CC1,-3.24%
9,O=C1[C@H]2CN(Cc3ccco3)C[C@H]2CN1c1ccsc1,-71.9%
10,Cc1noc(C)c1CN1CCC2(CC1)CC(Oc1cccnc1)C2,23.2%
11,CN(C)C(=O)CN1CC[C@H]2CN(C3CCOCC3)C[C@@H]2C1=O,-3.84%
12,CCOC1COC2(CCN(Cc3ccc(C)c(C)c3)CC2)C1 (configuration not stated),-11.2%
13,COCCN1C[C@@H]2[C@@H](OC)CCN(S(=O)(=O)c3cccnc3)[C@@H]2C1,-71.7%
14,CN1C(=O)C2(CCN(CC3CC3)CC2)c2ccccc21,3.16%
15,c1cncc(CN2CCn3c(Cn4cncn4)cnc3C2)c1,-70.9%
16,CN(Cc1cn2c(n1)CN(Cc1ccsc1)CC2)Cc1ccco1,-78.5%
17,O=C(c1cccnc1)N1CCn2cc(CN3CCCC3)nc2C1,-74.8%
18,Cn1ncc2c1CCCC2NCc1cc(Br)cs1 (configuration not stated),-0.481%
19,O=C1CC2(CCN(Cc3ccncc3)C2)CN1c1ccc2c(c1)OCO2 (configuration not stated),-74.1%
20,CN1CCN(C(=O)N2C[C@@H]3CC[C@H]2CN(Cc2ccccc2)C3)CC1,-7.71%
